# Reference: ChEMBL document CHEMBL1156597, “Structure-activity relationship of kahalalide F synthetic analogues” (J Med Chem, 2008)
# Tests used:
# [1] = tested on: LNCaP; test: Cytotoxicity against human LNcaP cells after 48 hrs by SRB assay; format: functional; details: for CC50: read-out: LC50 (the source's name)
# How it was run: (§1)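 Cells grown in RPMI 1640 with 10% FBS and penicillin/streptomycin at 37 °C and 5% CO₂, trypsinized, then seeded at 5 × 10³/well. After 18 h drug-free attachment, samples in DMSO/EtOH/PBS (0.5:0.5:99) were added for 48 h continuous exposure. Cells were fixed with cold TCA (1 h, 4 °C) and stained with SRB (10 min). Tris-solubilized stain read at 490 nm. Triplicate wells, mean ± SD; GI₅₀ derived.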
# [2] = tested on: LoVo; test: Cytotoxicity against human LoVo cells after 48 hrs by SRB assay; format: functional; details: for CC50: read-out: LC50 (the source's name)
# [3] = tested on: HeLa; test: Cytotoxicity against human HeLa cells after 48 hrs by SRB assay; format: functional; details: for CC50: read-out: LC50 (the source's name); how it was run: as §1
# [4] = tested on: K562; test: Cytotoxicity against human K562 cells after 48 hrs by SRB assay; format: functional; details: K562, 48 h; for CC50: read-out: LC50 (the source's name); how it was run: as §1
# [5] = tested on: A549; test: Cytotoxicity against human A549 cells after 48 hrs by SRB assay; format: functional, cell-based; details: Homo sapiens, A549, 48 h; how it was run: as §1
# [6] = tested on: DU-145; test: Cytotoxicity against human DU145 cells after 48 hrs by SRB assay; format: functional, cell-based; details: Homo sapiens, DU-145, 48 h; for CC50: read-out: LC50 (the source's name); how it was run: as §1
# [7] = Cytotoxicity against human HeLa-APL cells after 48 hrs by SRB assay; format: functional; how it was run: as §1
# [8] = tested on: PANC-1; test: Cytotoxicity against human PANC1 cells after 48 hrs by SRB assay; format: functional; details: PANC-1, 48 h; for CC50: read-out: LC50 (the source's name); how it was run: as §1
# [9] = tested on: HT-29; test: Cytotoxicity against human HT29 cells after 48 hrs by SRB assay; format: functional, cell-based; details: Homo sapiens, HT-29, 48 h; for CC50: read-out: LC50 (the source's name); how it was run: as §1
# [10] = tested on: SK-BR-3; test: Cytotoxicity against human SKBR3 cells after 48 hrs by SRB assay; format: functional; details: SK-BR-3, 48 h; for CC50: read-out: LC50 (the source's name); for GI50: read-out: GI50; how it was run: as §1
# [11] = Cytotoxicity against human IGROV-ET cells after 48 hrs by SRB assay; format: functional; details: for CC50: read-out: LC50 (the source's name); how it was run: as §1
# [12] = tested on: SK-MEL-28; test: Cytotoxicity against human SK-MEL-28 cells after 48 hrs by SRB assay; format: functional, cell-based; details: Homo sapiens, SK-MEL-28, 48 h; for CC50: read-out: LC50 (the source's name); how it was run: as §1
# [13] = Cytotoxicity against human IGROV cells after 48 hrs by SRB assay; format: functional; details: for CC50: read-out: LC50 (the source's name); how it was run: as §1
# [14] = tested on: LoVo; test: Cytotoxicity against human doxorubicin resistant LoVo cells after 48 hrs by SRB assay; format: functional; details: for CC50: read-out: LC50 (the source's name); how it was run: as §1
SMILES,GI50 [1],TGI [1],CC50 [1],CC50 [2],CC50 [3],CC50 [4],LC50 [5],CC50 [6],LC50 (concentration giving 50% net cell kill) [7],CC50 [8],CC50 [9],CC50 [10],CC50 [11],CC50 [12],CC50 [13],GI50 [2],TGI [2],GI50 [4],TGI [4],TGI [10],other results
C/C=C1\NC(=O)[C@H](Cc2ccccc2)NC(=O)[C@@H](C(C)C)NC(=O)[C@@H]([C@H](C)CC)NC(=O)[C@H](NC(=O)[C@H](NC(=O)[C@H](CCCN)NC(=O)[C@H]2CCCN2C(=O)[C@H](NC(=O)[C@H](CCC(N)=O)NC(=O)[C@@H](NC(=O)[C@H](NC(=O)CCCC(C)C)C(C)C)[C@@H](C)O)C(C)C)[C@H](C)CC)[C@H](C)OC(=O)[C@H](C(C)C)NC1=O,3.12 µM,3.17 µM,1.51 µM,4.69 µM,1.02 µM,2.39 µM,1.87 µM,1.62 µM,1.3 µM,2.48 µM,0.869 µM,2.72 µM,0.689 µM,1.41 µM,0.619 µM,–,–,–,–,–,–
C/C=C1\NC(=O)[C@H](Cc2ccccc2)NC(=O)[C@@H](C(C)C)NC(=O)[C@@H]([C@H](C)CC)NC(=O)[C@H](NC(=O)[C@H](NC(=O)[C@H](CCCN)NC(=O)[C@H]2CCCN2C(=O)[C@H](NC(=O)[C@@H]2CCCN2C(=O)[C@@H](NC(=O)[C@H](NC(=O)CCCC(C)C)C(C)C)[C@@H](C)O)C(C)C)[C@H](C)CC)[C@H](C)OC(=O)[C@H](C(C)C)NC1=O,0.347 µM,3.24 µM,1.54 µM,4.79 µM,1.04 µM,2.44 µM,1.91 µM,1.65 µM,1.32 µM,2.54 µM,0.887 µM,2.78 µM,0.703 µM,1.44 µM,0.632 µM,–,–,–,–,–,–
C/C=C1\NC(=O)[C@H](Cc2ccccc2)NC(=O)[C@@H](C(C)C)NC(=O)[C@@H]([C@H](C)CC)NC(=O)[C@H](NC(=O)[C@H](NC(=O)[C@H](CCCN)NC(=O)[C@H]2CCCN2C(=O)[C@H](NC(=O)CNC(=O)[C@@H](NC(=O)[C@H](NC(=O)CCCC(C)C)C(C)C)[C@@H](C)O)C(C)C)[C@H](C)CC)[C@H](C)OC(=O)[C@H](C(C)C)NC1=O,3.05 µM,3.32 µM,1.58 µM,4.92 µM,1.07 µM,2.5 µM,1.96 µM,1.7 µM,1.36 µM,2.6 µM,0.911 µM,2.85 µM,0.722 µM,1.48 µM,0.649 µM,10.7 µM,9.72 µM,2.57 µM,3.12 µM,–,–
C/C=C1\NC(=O)[C@H](Cc2ccccc2)NC(=O)[C@@H](C(C)C)NC(=O)[C@@H]([C@H](C)CC)NC(=O)[C@H](NC(=O)[C@H](NC(=O)[C@H](CCCN)NC(=O)[C@H]2CCCN2C(=O)[C@H](NC(=O)[C@@H](NC(=O)[C@@H](NC(=O)[C@H](NC(=O)CCCC(C)C)C(C)C)[C@@H](C)O)C(C)C)C(C)C)[C@H](C)CC)CNC(=O)[C@H](C(C)C)NC1=O,–,–,1.55 µM,4.84 µM,1.05 µM,2.46 µM,1.93 µM,1.67 µM,1.34 µM,2.56 µM,0.895 µM,2.81 µM,0.71 µM,1.46 µM,0.637 µM,11.5 µM,9.55 µM,–,–,8.04 µM,GI50 [10]: 8.66 µM
C/C=C1\NC(=O)[C@H](Cc2ccccc2)NC(=O)[C@@H](CCC2CCCCC2)NC(=O)[C@@H](CCC2CCCCC2)NC(=O)[C@H](NC(=O)[C@@H](CCC2CCCCC2)NC(=O)[C@H](CCCN)NC(=O)[C@H]2CCCN2C(=O)[C@H](NC(=O)[C@@H](NC(=O)[C@@H](NC(=O)[C@H](NC(=O)CCCC(C)C)C(C)C)[C@@H](C)O)C(C)C)C(C)C)[C@H](C)OC(=O)[C@H](C(C)C)NC1=O,0.304 µM,0.415 µM,0.633 µM,0.264 µM,0.586 µM,0.98 µM,0.222 µM,0.104 µM,0.573 µM,1.45 µM,0.32 µM,0.0878 µM,0.055 µM,0.144 µM,0.161 µM,0.282 µM,0.274 µM,0.363 µM,0.63 µM,0.201 µM,GI50 [3]: 0.255 µM; TGI [3]: 0.361 µM; GI50 [5]: 0.173 µM; GI50 ([5]; read-out: GI50): 0.161 µM; GI50 [6]: 0.125 µM; GI50 ([6]; read-out: GI50): 0.148 µM; GI50 [7]: 0.233 µM; TGI [7]: 3.4 µM; GI50 [8]: 1.32 µM; TGI [8]: 1.38 µM; GI50 [9]: 0.359 µM; TGI [9]: 0.339 µM; GI50 [10]: 0.249 µM; GI50 [11]: 0.227 µM; GI50 ([11]; read-out: GI50): 0.255 µM; GI50 [12]: 0.159 µM; GI50 ([12]; read-out: GI50): 0.174 µM; CC50 [14]: 0.0274 µM; GI50 [13]: 0.139 µM; GI50 ([13]; read-out: GI50): 0.214 µM
C/C=C1\NC(=O)[C@H](Cc2ccccc2)NC(=O)[C@@H](C(C)C)NC(=O)[C@@H]([C@H](C)CC)NC(=O)[C@H](NC(=O)[C@H](NC(=O)[C@H](CCCN)NC(=O)[C@H]2CCCN2C(=O)[C@H](NC(=O)[C@@H](NC(=O)[C@@H](NC(=O)[C@H](NC(=O)CC[C@@H](C)[C@H]2CC[C@H]3[C@@H]4CC[C@@H]5C[C@H](OC(=O)C(F)(F)F)CC[C@]5(C)[C@H]4CC[C@]23C)C(C)C)[C@@H](C)OC(=O)C(F)(F)F)C(C)C)C(C)C)[C@H](C)CC)[C@H](C)OC(=O)[C@H](C(C)C)NC1=O,0.729 µM,0.783 µM,0.838 µM,0.614 µM,0.789 µM,1.22 µM,0.835 µM,0.663 µM,0.71 µM,1.37 µM,0.921 µM,0.185 µM,2.03 µM,0.124 µM,0.317 µM,0.285 µM,0.337 µM,1.07 µM,0.857 µM,0.116 µM,GI50 [5]: 0.89 µM; GI50 ([5]; read-out: GI50): 0.946 µM; GI50 [6]: 0.683 µM; GI50 ([6]; read-out: GI50): 0.698 µM; GI50 [8]: 1.66 µM; TGI [8]: 1.37 µM; GI50 [9]: 0.463 µM; TGI [9]: 0.479 µM; GI50 [10]: 0.0784 µM; GI50 [11]: 0.7 µM; GI50 ([11]; read-out: GI50): 0.638 µM; GI50 [12]: 0.158 µM; GI50 ([12]; read-out: GI50): 0.201 µM; GI50 [14]: 0.336 µM; TGI [14]: 0.381 µM; CC50 [14]: 2.11 µM; GI50 [13]: 0.384 µM; GI50 ([13]; read-out: GI50): 0.405 µM
